Unmarked numbers belong to inactive results. Results filed as inconclusive are left out. The source made the active and inactive calls.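 The calls were made as follows, unless noted: active = viability at or below 27.92% in each of two runs, the all-compound median minus 4 SD; inconclusive = no clear call, values can overlap the other calls; inactive = the rest.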
What was measured:
[1] = S. cerevisiae growth inhibition in permissive medium (OD615), pilot counter-assay for S. cerevisiae lifespan shortening project, permissive growth control (AID 705;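 active = growth inhibition above 25% in both replicates, a cutoff set 3 SD above the mean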); details: OD615, 24 h, at 10 µM, stronger effect = higher value
Procedure, shortened: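 System – S. cerevisiae with engineered DeaD lifespan system · Buffer or medium – SC raffinose/galactose permissive medium · Schedule – cells pre-grown 4 h, then 24 h compound exposure, 30 °C humidified · Technique – culture turbidity as optical density at 615 nm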

[2] = S. cerevisiae growth inhibition in restrictive medium, OD615, pilot screen, restrictive growth control, yeast lifespan reduction project (AID 706;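 active = growth inhibition above a set limit, 3 SD over mean compound inhibition, in both replicates, cut at about 43% in these data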;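 also: modified DeaD lifespan yeast strain shifted to restrictive glucose medium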); details: OD615, 48 h, at 10 µM, stronger effect = higher value
Procedure, shortened: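 Material: engineered S. cerevisiae DeaD strain / Medium: glucose-based CSMM-D restrictive medium / Compound: single dose of 10 µM compound final, 0.25% DMSO / Timing: 4 h pre-incubation, 48 h exposure at 30 °C / Technique: OD615 absorbance reading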

[3] = doxorubicin toxicity protection in MRP-1 cells – H69AR cells, CellTiter-Glo, duplicate, MRP-1 activator project, pilot screen (AID 807;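 active = viability increase at or above a cutoff of the median across tested compounds plus 3 SD, cut at about 8.5% in these data, passing the limit was not always enough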;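 also: compound pretreatment 18-22 h then 72 h combined with doxorubicin; 0% = doxorubicin alone and 100% = vehicle without doxorubicin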); details: H69AR viability with doxorubicin, CellTiter-Glo luminescence; at 10 µM; stronger effect = higher value
[4] = viability of HCT116 without oncogenic beta-catenin – human colon tumor cells, pilot screen (AID 823;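 active = cell viability at or below a set limit in both duplicate runs, the limit being the all-compound median minus 4 SD, cut at about 23% in these data, passing the limit was not always enough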;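 also: 0% = wells killed by 20 µM Hyamine and 100% = untreated DMSO cell wells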); details: HCT116 beta-catenin knockout viability, CellTiter-Glo, 60 h; at 10 µM; stronger effect = lower value
[5] = viability of PTEN-null HCT116 cells – cell-based, HCT116 clonal line, CellTiter-Glo, pilot screen (AID 824); details: HCT116 PTEN-deleted viability, 60 h, at 10 µM, stronger effect = lower value;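 also: 0% = 20 µM Hyamine control and 100% = vehicle cell control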
[6] = RAM pathway blockade in budding yeast – dse1pr::URA3 reporter, 5-FOA selection, pilot screen (AID 869;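 active = inhibition over a set limit, the all-compound mean plus 3 SD, in both replicate runs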;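 also: 0% = DMSO wells with no growth and 100% = 10 µM 1-NA-PP1 with full growth; RAM network block rescues cells from 5-FOA so hits raise OD615 growth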); details: S. cerevisiae dse1pr::URA3 5-FOA growth, OD615, 2 d; at 10 µM; stronger effect = higher value; strain carries analog-sensitive mutant Cbk1 kinase
[7] = RAM signaling pathway blockade in yeast – S. cerevisiae, Pdr1DBD-CYC8 efflux-inhibited sensitized strain, primary screen (AID 1298;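 active = RAM network inhibition above 8.4% in each of two replicates, 3 SD over the compound average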;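 also: 0% = DMSO untreated cells without growth and 100% = 10 µM 1-NA-PP1 full growth; higher means more yeast growth rescued from 5-FOA killing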); details: S. cerevisiae cbk1-as DSE1-URA3 strain, 5-FOA growth OD615, 2 d; at 50 µM; stronger effect = higher value

Structure (SMILES) | growth inhibition [1] | growth inhibition [2] | viability increase [3] | viability [4] | viability [5] | inhibition [6] | RAM network inhibition [7]
O=C(c1cncc(Br)c1)N1CCN(c2ccc(N3CCOCC3)nn2)CC1 | -0.43% | 8.3% | -2.32% | 98.1% | 98.5% | 0.48% | 4.09%
O=C(NCc1ccco1)c1ccc(Br)c(S(=O)(=O)N2CCCCC2)c1 | 2.44% | -6.06% | -2.69% | 88.8% | 88.1% | 2.61% | 4.59%
O=C(CCn1c(=O)sc2ccccc21)NCCN1CCOCC1 | -3.08% | -14.8% | -1.01% | 101% | 106% | 1.49% | 1.56%
CCOC(=O)c1cnc2ccc(C(=O)OC)cc2c1NCCN1CCOCC1 | -6.57% | -2.95% | -4.73% | 86.6% | 92.1% | 2.41% | 2.6%
CC(=O)Nc1ccc(S(=O)(=O)N2CCN(c3cccc(C)c3C)CC2)cc1 | -2.38% | -3.89% | -6.76% | 35.8% | 34.5% | 0.185% | 0.9%
CCOC(=O)CN1CC23C=CC(O2)C(C(=O)NCc2ccc(C)cc2)C3C1=O (configuration not stated) | -6.12% | -3.33% | -0.1% | 99.5% | 109% | 1.29% | 1.3%
CCCCc1ccc(NC(=O)OC)cc1 | 1.49% | 10.8% | 3.48% | 104% | 90.6% | 2.21% | -2%
COc1cccc(C2c3c(oc4ccccc4c3=O)C(=O)N2c2ccccn2)c1 (configuration not stated) | -2.5% | -15.9% | 0.48% | 92.4% | 97.2% | 0.28% | 4.39%
Cn1c(SCC(=O)Nc2ccc(F)cc2F)nnc1-c1cccnc1 | -13.9% | -8.12% | -0.94% | 104% | 95% | 3.28% | -0.27%
COc1ccc(NC(=O)C2CCCN2S(=O)(=O)c2ccc3c(c2)CCC(=O)N3)cc1Cl (configuration not stated) | -1.44% | -23.7% | -2.9% | 90.8% | 87.7% | 1.18% | 1.9%
Cc1cc(C(=O)NCC(c2ccco2)N(C)C)no1 (configuration not stated) | -3.54% | -10.7% | -2.83% | 98.1% | 99.6% | 1.4% | 8.39%
CCOC(=O)CCc1n[nH]c(=O)[nH]c1=O | -3.33% | 5.9% | -0.23% | 102% | 104% | 1.46% | 0%
CCSc1nnc(NC(=O)C(C)C)s1 | 3.02% | -5.11% | 1.51% | 100% | 109% | 0.765% | 0.89%
Cc1ccc(-c2nc(CS(=O)CC(=O)NCCC(C)C)c(C)o2)cc1 (configuration not stated) | -6.7% | -1.91% | -0.71% | 92.2% | 95.8% | 1.14% | 3.42%
Cn1c(SCC(=O)N2CCCCCC2)nc2c([nH]c3ccccc32)c1=O | -14.3% | -27.8% | -5.85% | 89% | 86.7% | 3.46% | 8.37%
Cc1cc(Nc2cc(C)on2)n2ncnc2n1 | 2.33% | -10% | -1.14% | 106% | 99.8% | 0.195% | 2.24%
Cc1csc(NC(=O)CSc2nnc(Cn3c(=O)sc4ccccc43)n2-c2ccccc2)n1 | 0.38% | 15.3% | -1.37% | 96% | 96.8% | 2.42% | 6.99%
O=C(OC1CCCCC1)c1ccc(NC(=O)c2ccco2)cc1 | -1.26% | -7.55% | -2.73% | 70.1% | 77.5% | 0.87% | 2.81%

Structure (SMILES) | growth inhibition [1] | growth inhibition [2] | viability increase [3] | viability [4] | viability [5] | inhibition [6] | RAM network inhibition [7]
S=c1[nH]nc(-c2ccncc2)n1Cc1ccccc1 | -4.1% | -9.11% | -1.9% | 100% | 93.7% | 0.265% | 1.95%
COc1ccc(CN2CCN(C(=O)c3cccs3)CC2)cc1Br | -11.5% | -13.4% | -1.27% | 85.4% | 87.9% | 0.72% | 2.53%
CCC(=O)Nc1c2c(nn1-c1cccc(Cl)c1)CSC2 | -7.68% | -8.67% | -1.61% | 89.7% | 86.1% | 2.1% | 1.11%
Cc1c(C(=O)NCc2ccco2)sc2nc(-c3ccccc3)cn12 | 3.59% | 10.2% | -4.77% | 78.6% | 67.3% | 0.04% | 2.7%
CCOc1ccc(C2CC(=O)NC(SC)=C2C#N)cc1 (configuration not stated) | -15.8% | -15.5% | -2.65% | 104% | 94.9% | 0.595% | 6.38%
Cc1ccc(C)c(-n2nnnc2SCC(=O)Nc2cccc(-c3nnc4n3CCCCC4)c2)c1 | 12.3% | 54.4% (active) | -0.74% | 97.7% | 90.9% | 1.77% | 6.57%
COc1ccc(C2CC(c3ccc(F)cc3)Nc3nc(N)nn32)cc1 (configuration not stated) | -3.94% | 11.2% | 0.02% | 98.1% | 94.4% | 1% | 6.59%
CCC(C)NC(=O)CN(c1ccc2c(c1)OCO2)S(=O)(=O)c1c(C)n[nH]c1C (configuration not stated) | -12.1% | -7.16% | -1.79% | 107% | 99.4% | 1.34% | 2.93%
Cc1ccc(C)c2c1sc(=NC(=O)CN1C(=O)CCC1=O)n2C | -15% | -2.54% | -1.69% | 88% | 83.2% | 2.84% | 5.96%
COc1cc(OC)cc(-c2cc3nc(C)c(CCC(=O)O)c(C)n3n2)c1 | 0.5% | -1.06% | -2.31% | 96.6% | 96.6% | 0.805% | 1.56%
Cc1ccc(-n2ncc3c(=O)[nH]c(SCC(=O)N4CCCCC4)nc32)cc1 | -4.04% | 2.2% | -4.87% | 94.6% | 92.1% | 1.27% | 0.05%
O=C1C(C=NCCN2CCOCC2)=C(O)c2ccccc21 | -15.9% | -26.8% | -1.88% | 100% | 92.4% | 2.4% | 3.56%
Cc1cccc(C)c1NC(=O)C1(NC(=O)c2cnccn2)CCCCC1 | -12.1% | 0.045% | -2.5% | 98.4% | 95.1% | 1.21% | 0.32%
CC12CCC(C(=O)Nc3ccccc3N3CCOCC3)(CC1=O)C2(C)C (configuration not stated) | -9.71% | -14.9% | -2.5% | 90.3% | 94.8% | 0.715% | 6.03%
Cc1ccc(C2CC(c3cccc(C)c3)n3nc(N)nc3N2)cc1 (configuration not stated) | -0.275% | 16.7% | -3.52% | 89.6% | 81% | 1.81% | 1.43%
Oc1ccc(Br)cc1-c1nc2cnccn2c1NC1CCCC1 | -11.9% | 1.74% | -7.32% | 55.5% | 54.6% | -0.895% | -1.71%
CCOC(=O)c1nnn(-c2nonc2N)c1-c1ccccc1 | -8.1% | 7.27% | -0.46% | 98.7% | 103% | 2.83% | 5.09%
CN1C(=O)C(O)(CC(=O)c2cccnc2)c2ccccc21 (configuration not stated) | -7.06% | -7.81% | -4.86% | 83% | 85% | 2.05% | 1.88%

Source: PubChem BioAssay
